We go through three compounds from ChEMBL document CHEMBL1122660 (J Med Chem, 1984).

Where only a bound is given, the exact number is not on record here.

Data set [1] concerns P388. Briefly: Optimum dose (mg/kg) against P388 leukemic cells. The data set is classed as functional, Mus musculus.
Data set [2] concerns P388. Briefly: Minimum effective dose against P388 leukemic cells. The data set is classed as functional. The conditions noted are these: Mus musculus, read-out: MED.
Data set [3] deals with Mus musculus. The data set is described as follows: Evaluated for antitumor activity against B-16 melanoma in mice at a dose 8 mg/kg day, ip, on days 1, 4, and 7 against B-16 Melanoma cell. The data set is classed as functional.
Data set [4] deals with Mus musculus. Briefly: Evaluated for antitumor activity against B-16 melanoma in mice at a dose 2 mg/kg day, ip, on days 1, 4, and 7 against B-16 Melanoma cell. The data set is classed as functional. An outline of the steps: (§1)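 B-16 melanoma in mice, run at Bristol Laboratories by standard NCI protocols. Compound given ip on days 1, 4 and 7 in Me2SO + buffered saline vehicle; ten mice per dose. Read-outs per dose: %T/C, number of survivors, and weight change.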

The subject of data set [5] is Mus musculus. The data set is described as follows: Evaluated for antitumor activity against B-16 melanoma in mice at a dose 4 mg/kg day, ip, on days 1, 4, and 7 against B-16 Melanoma cell. It is filed as functional. The procedure, abridged: as §1
Data set [6] concerns Mus musculus. Briefly: Evaluated for antitumor activity against B-16 melanoma in mice at a dose 6 mg/kg day, ip, on days 1, 4, and 7 against B-16 Melanoma cell. It is filed as functional.
Data set [7] deals with Mus musculus. Briefly: Evaluated for antitumor activity against B-16 melanoma in mice aat a dose 2 mg/kg day, ip,on days 1, 4, and 7 against B-16 Melanoma cell. It is filed as functional.
For data set [8], the system named is P388. Briefly: Maximum percent T/C (antitumor activity) against P388 leukemia cells for Mitomycin C. The data set is classed as functional, Mus musculus.
The species named for data set [9] is Mus musculus. The data set is described as follows: Maximum percent T/C (antitumor activity) against P388 leukemia cells for the compound. The number of 30-day survivors is given in the parenthesis. It is filed as functional.
For data set [10], the system named is P388. Briefly: Ratio of optimal dose (OD) and minimum effective dose (MED) required for antitumor activity in mice bearing P-388 lymphocytic leukemia. The data set is classed as functional, Mus musculus.
The nature of data set [11]: Partition coefficient between 1-octanol and water containing phosphate buffer at pH 7.4. The data set is classed as physicochemical. The conditions noted are these: 1-octanol/water containing phosphate buffer.
Data set [12] is filed under the species Mus musculus. Briefly: Percentage change in WBC at optimum dose on day 3. It is filed as functional.
For data set [13], the system named is Mus musculus. The data set is described as follows: Evaluated for antitumor activity against B-16 melanoma in mice at a dose 12 mg/kg day, ip, on days 1, 4, and 7 against B-16 Melanoma cell. It is filed as functional.
The test system of data set [14] is Mus musculus. Briefly: Evaluated for antitumor activity against B-16 melanoma in mice at a dose 3 mg/kg day, ip, on days 1, 4, and 7 against B-16 Melanoma cell. It is filed as functional. An outline of the steps:
as §1

In data set [15] the test system is Mus musculus. Briefly: Evaluated for antitumor activity against B-16 melanoma in mice at a dose 5 mg/kg day, ip, on days 1, 4, and 7 against B-16 Melanoma cell. The data set is classed as functional.
The subject of data set [16] is Mus musculus. The data set is described as follows: Evaluated for antitumor activity against B-16 melanoma in mice at a dose 5 mg/kg day, ip, on days 1, 4, and 7 against B-16 Melanoma cell *-Tumors survivors on day 62. The data set is classed as functional.
Data set [17] relates to Mus musculus. Briefly: Evaluated for antitumor activity against B-16 melanoma in mice aat a dose 3 mg/kg day, ip,on days 1, 4, and 7 against B-16 Melanoma cell. It is filed as functional.
Data set [18] deals with Mus musculus. Briefly: Evaluated for antitumor activity against B-16 melanoma in mice at a dose 3 mg/kg day, ip, on days 1, 4, and 7 against B-16 Melanoma cell *-Tumors survivors on day 62. The data set is classed as functional.
In data set [19] the test system is Mus musculus. The data set is described as follows: Evaluated for antitumor activity against B-16 melanoma in mice at a dose 1 mg/kg day, ip, on days 1, 4, and 7 against B-16 Melanoma cell. It is filed as functional. An outline of the steps:
as §1

Data set [20] has as its system Mus musculus. Briefly: Evaluated for antitumor activity against B-16 melanoma in mice aat a dose 1 mg/kg day, ip,on days 1, 4, and 7 against B-16 Melanoma cell. The data set is classed as functional. An outline of the steps:
as §1

Data set [21] is filed under the species Mus musculus. Briefly: Maximum percent T/C (antitumor activity) against P388 leukemia cells for the compound; 144-325. The data set is classed as functional.
For data set [22], the system named is Mus musculus. The data set is described as follows: Evaluated for antitumor activity against B-16 melanoma in mice at a dose 1 mg/kg day, ip, on days 1, 4, and 7 against B-16 Melanoma cell *-Tumors survivors on day 62. The data set is classed as functional.
For data set [23], the system named is Mus musculus. Briefly: Evaluated for antitumor activity against B-16 melanoma in mice at a dose 2 mg/kg day, ip, on days 1, 4, and 7 against B-16 Melanoma cell *-Tumors survivors on day 62. It is filed as functional.
For data set [24], the system named is Mus musculus. The data set is described as follows: Evaluated for antitumor activity against B-16 melanoma in mice at a dose 4 mg/kg day, ip, on days 1, 4, and 7 against B-16 Melanoma cell *-Tumors survivors on day 62. It is filed as functional.

In general, T/C refers to the result in the treated group divided by that in the control group, in per cent. `COc1ccc(NC2=C(C)C(=O)C3=C(C2=O)[C@H](COC(N)=O)C2(OC)[C@@H]4N[C@@H]4CN32)cc1OC` (stereo partly specified) came in with an OD in the data set on P388 [1] of 12.8 mg/kg. Moreover, the minimal effective dose with P388 [2] was determined as 0.2 mg/kg. In addition, the Average weight gain in the data set with Mus musculus [3] was 0.9 g; in the data set on Mus musculus [5] it was -0.6 g; with Mus musculus [6] it was 0.6 g; in the data set with Mus musculus [7], -1.3 g. For the same compound, the T/C in the data set on Mus musculus [3] is given as 227%; in the data set on Mus musculus [4], 180%; in the data set with Mus musculus [5] it was 252%; in the data set on Mus musculus [6], 263%; with P388 [8] it was 278%; in the data set filed under Mus musculus [9], over 333%. For the same compound, the Therapeutic ratio with P388 [10] came out at 64.
As usually defined, the logD is the decadic logarithm of the distribution of all forms, ionised or not, between an organic phase and buffer at a given pH. Regarding `[H][C@@]12CN3c4c(O)c(C)c(/N=C5C=C/C(=N\C(C)=O)C=C/5)c(O)c4[C@H](COC(N)=O)C3(OC)[C@]1([H])N2` (stereo partly specified), the logD in data set [11] was found to be 0.33. Further, the Change in the data set listed under Mus musculus [12] is given as -40%. Moreover, the OD in the data set with P388 [1] came to 25.6 mg/kg. The minimal effective dose in the data set with P388 [2] came to 0.2 mg/kg. Besides, the Average weight gain with Mus musculus [13] is on record as -1.3 g; in the data set with Mus musculus [3], 0.3 g; in the data set on Mus musculus [15] it was 0.8 g; in the data set on Mus musculus [17], 1.4 g. Moreover, the T/C was 175% in the data set on Mus musculus [13]; 207% in the data set on Mus musculus [3]; 155% with Mus musculus [14]; 185% with Mus musculus [15]; 200% in the data set with P388 [8]; over 333% in the data set listed under Mus musculus [9]. In addition, the Cures in the data set on Mus musculus [16] and in the data set on Mus musculus [18] was 0 in each case. Besides, the Therapeutic ratio in the data set with P388 [10] is 128.
With `CO[C@@]12[C@H](COC(N)=O)C3=C(C(=O)C(C)=C(N)C3=O)N1C[C@@H]1N[C@@H]12` [MITOMYCIN], the Change in the data set listed under Mus musculus [12] is -42%. This compound showed an OD with P388 [1] of 3.2 mg/kg. Moreover, the minimal effective dose in the data set with P388 [2] stood at 0.2 mg/kg. For the same compound, the T/C in the data set on Mus musculus [19] was found to be 155%; in the data set on Mus musculus [4], 152%; in the data set with Mus musculus [14], 165%; in the data set with Mus musculus [5], 200%; in the data set filed under Mus musculus [21], 144%. The Average weight gain with Mus musculus [4] is listed as 0.5 g; in the data set on Mus musculus [14], -0.1 g; with Mus musculus [5] it was -0.1; in the data set on Mus musculus [20], 0.2 g. In addition, the Cures with Mus musculus [22], with Mus musculus [18], with Mus musculus [23] and in the data set on Mus musculus [24] was 0 in each case.
